High-throughput results: PubChem BioAssay, several laboratories
An excerpt weighted towards active compounds, which were near 1.8% of everything screened.
SKN-1 inh = suppressors of acrylamide-induced Pgst-4::GFP reporter in worms, primary screen, SKN-1 inhibitor project, whole organism, uHTS, GFP/RFP fluorescence ratio, strain VP596; hit rate 0.49% among 360,000; inhibition, % at 21.8 µM; AID 624304, 2012; C. elegans VP596 Pgst-4::GFP/RFP ratio, 24 h;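 active = interference check ratio from 0.5 to 1.5 plus GFP to RFP signal ratio inhibition reaching or exceeding a fixed threshold, cut at about 30% in these data, passing the limit was not always enough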
DAGLB inhibitor = DAGLB lipase inhibitors, primary screen, biochemical, fluorescence, HTS; inhibition, % at 5.17 µM; Diacylglycerol lipase-beta (Homo sapiens), Q8NCG7; hit rate 0.059% among 340,000; AID 504411, 2011; HEK293T DAGLB membrane lysate, EnzChek fluorogenic substrate; in the data active = inhibition above about 34%;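 note: 0% = enzyme with vehicle and 100% = wells lacking enzyme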
Target sequence (Q8NCG7 whole entry, looked up): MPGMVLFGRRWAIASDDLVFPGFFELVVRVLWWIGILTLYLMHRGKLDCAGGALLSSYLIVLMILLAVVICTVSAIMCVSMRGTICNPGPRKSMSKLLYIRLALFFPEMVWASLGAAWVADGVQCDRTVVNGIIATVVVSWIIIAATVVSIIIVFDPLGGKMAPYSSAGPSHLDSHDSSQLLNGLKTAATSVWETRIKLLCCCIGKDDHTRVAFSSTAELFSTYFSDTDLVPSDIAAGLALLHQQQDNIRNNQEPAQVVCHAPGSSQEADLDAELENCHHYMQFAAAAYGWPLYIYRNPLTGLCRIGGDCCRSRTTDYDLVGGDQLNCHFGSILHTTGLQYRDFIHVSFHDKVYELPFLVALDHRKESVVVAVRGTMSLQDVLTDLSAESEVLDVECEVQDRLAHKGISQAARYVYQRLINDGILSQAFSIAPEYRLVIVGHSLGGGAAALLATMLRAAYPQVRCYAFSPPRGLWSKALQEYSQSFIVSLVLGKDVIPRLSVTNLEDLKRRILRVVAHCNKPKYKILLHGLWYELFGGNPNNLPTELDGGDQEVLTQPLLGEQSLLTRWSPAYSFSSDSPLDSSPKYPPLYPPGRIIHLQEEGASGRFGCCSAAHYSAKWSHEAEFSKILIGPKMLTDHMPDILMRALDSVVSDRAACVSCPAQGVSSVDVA
MsrA act = bovine MsrA enzyme activators, primary screen, biochemical, absorbance, HTS; purified bovine MsrA, absorbance read-out; Methionine sulfoxide reductase A (Bos taurus); activation, % at 10.6 µM; hit rate 0.3% among 360,000; in the data active = activation above about 7.5%;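 note: 0% = vehicle and 100% = reference activator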
MIN6 prolif = inducers of MIN6 beta-cell proliferation, primary screen, ATP luminescence, uHTS. proliferation, % at 10 µM. hit rate 0.29% among 330,000. MIN6 cells proliferation, ATPlite luminescence, 48 h; cells starved in 0.2% serum; 100% = growth in 10% serum. AID 2380, 2010;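 active = compounds whose signal lies at least 3.5 SD above the mean of all wells on their plate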;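 note: 0% = DMSO-treated cells in low-serum medium and 100% = 10% serum control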
MT1-MMP act inh = blockers of MT1-MMP proenzyme processing, primary screen, HT1080 RFP-PRO-GFP cells, GFP/RFP fluorescence; GFP/RFP ratio change, % at 20 µM; Matrix metalloproteinase-14 (Homo sapiens), P50281; AID 651647, 2012; hit rate 0.061% among 360,000; GFP/RFP ratio fluorescence, overnight; percent of plate control window, DMSO zero;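 active = GFP/RFP ratio change of at least 30% with cell ATP level not reduced by more than half and red fluorescence within 50% of control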
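Assay system: RFP-PRO-GFP reporter HT1080 cells; read-out basis: GFP/RFP fluorescence ratio; benchmarks: DMSO wells and RFP-L50D-GFP cells; doses: 20 µM single dose, 1% DMSO; schedule: overnight cell settling, then overnight compound exposure, 37 °C, 5% CO2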
MsrA inh = bovine MsrA enzyme inhibitors, primary screen, biochemical, absorbance, HTS; Methionine sulfoxide reductase A (Bos taurus); purified bovine MsrA, absorbance read-out; inhibition, % at 15.5 µM; hit rate 0.75% among 360,000; in the data active = inhibition above about 4.5%;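 note: 0% = vehicle wells with enzyme and 100% = reference inhibitor wells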
The depositor's hits bear a star; . = not tested or not shown.

SMILES | SKN-1 inh | DAGLB inhibitor | MsrA act | MIN6 prolif | MT1-MMP act inh | MsrA inh
CCC(=O)N1CCN(c2nc3ccc(Br)cc3s2)CC1 | 43* | -1 | -1 | -1 | 0 | 0
Cc1ccc(OCCCCn2cnc3ccccc32)c(C)c1 | 44* | -1 | -1 | -6 | 7 | -1
CCn1cc(CN2CCC(n3nccc3NC(=O)c3ccccc3C)CC2)c(C)n1 | -3 | 0 | -4 | -3 | 4 | 1
NC(=O)C1CCN(c2oc(-c3ccccc3F)nc2S(=O)(=O)c2ccc(Cl)cc2)CC1 | 38* | -2 | -3 | -1 | 1 | 0
CCC(C)(C)n1nnnc1C(C(C)C)N(CCCO)Cc1cc2cc(C)ccc2[nH]c1=O (stereo not drawn) | 44* | 1 | -4 | -2 | -5 | 0
Clc1ccc2nc(N3CCCCC3)sc2c1 | 57* | -5 | -2 | 1 | 3 | 0
CCCNC(=O)c1ccc2snnc2c1 | 36* | 1 | -1 | 0 | -2 | 0
Cc1ccc(S(=O)(=O)/N=C2\C=C(NS(=O)(=O)c3ccccc3)C(=O)c3ccccc32)cc1 | 9 | 15 | -5 | . | 13 | 1
Cc1noc(C)c1S(=O)(=O)N1CCCC(C(=O)NCCc2ccc(Cl)cc2)C1 (stereo not drawn) | 47* | -1 | -1 | 1 | -2 | 1
Cc1ccc(C2NC(=O)CCC2[N+](=O)[O-])cc1 (stereo not drawn) | -2 | . | -3 | 4 | -3 | -1
N/C(=N\OC(=O)COc1ccc(Cl)cc1Cl)c1ccncc1 | 48* | -3 | -3 | . | 3 | 0
CC1(C)CC(=O)C=C(N2CCNCC2)C1 | 28 | -1 | 0 | 0 | 2 | 1
Nc1nc2c(-c3ccc([N+](=O)[O-])cc3)nnn2c2ccccc12 | . | . | . | . | . | -1
CC(/C=N/NC(=O)c1ccncc1)=C\c1ccccc1 | -3 | 0 | -8 | -2 | 4 | 5.2*
C#CCN(C[C@H]1[C@H](OC(=O)NCCCCCC)[C@H](OC(=O)NCCCCCC)CN(C(=O)OC(C)C)N1C(=O)OC(C)C)S(=O)(=O)c1ccc(C)cc1 | . | . | . | . | . | 1
Cc1ccc(S(=O)(=O)NCCCCC(NC(=O)OC(C)(C)C)C(=O)O)cc1 (stereo not drawn) (tested in a mixture with another compound) | 35* | -2 | -2 | 1 | -8 | 0
O=c1c2ccccc2ncn1-c1ccc(Cl)cc1Cl | 35* | . | 1 | 1 | -3 | 0
COc1ccc(C(C)=O)cc1CN1C(=O)C(C)ON=C1c1cccc(C(F)(F)F)c1 (stereo not drawn) | 35* | . | 0 | . | 2 | 2
C[C@H]1[C@@H]2C[C@@]3(O[C@H](c4ccccn4)N=C3C[C@@H]1c1ccccc1)N(Cc1ccncc1)C2=O | . | . | . | . | . | -1
Nc1c(N)c2ccccc2oc1=O | 9 | -4 | -3 | -3 | 2 | 2
Cc1cccc(CSc2ncnc3ccccc23)c1 | 4 | -7 | -14 | 2 | -2 | -1
CC(C)(C)S(=O)N1C[C@@H]2CC(=O)C(CCO)=C2[C@H]1CCO (stereo partly drawn) | . | . | . | . | . | 1
Cc1ccccc1NC(=S)N1CCC(NC(=O)c2ccco2)CC1 | -5 | 1 | -5 | -4 | 0 | 0
C#CCNC(=O)C[C@H]1C[C@@]2(C(=O)OC)C(=C[C@H](C3CCCC3)O[C@@H]2C)N(CCCCCCCC)C1=O | . | . | . | . | . | 0
FC(F)(F)c1ccccc1Cc1c(-c2ccccc2)nc2ccc(Br)cn12 | 48* | . | -8 | . | 2 | 0
SMILES | SKN-1 inh | DAGLB inhibitor | MsrA act | MIN6 prolif | MT1-MMP act inh | MsrA inh
Cc1cc(CC(C)C)n(-c2nc3ccccc3c(=O)n2OCc2ccccc2)n1 | 37* | -10 | 1 | -2 | . | -1
Fc1ccc(/C=N/Nc2cc(N3CCOCC3)ncn2)cc1 | -7 | -2 | -3 | -1 | -12 | 1
CC1(C)CCC(=O)N2CC[C@H]3c4cc5ccccc5nc4C[C@@H]1[C@H]32 | -15 | 2 | -2 | . | -3 | 0
O=C(CN1N=C(c2ccccc2)CCC1=O)NCc1ccccc1 | -11 | -2 | -7 | -2 | -1 | -1
O=C(O)CSc1nnnn1-c1ccc2c(c1)OCCO2 | -15 | 0 | -2 | 2 | -3 | 0
COc1ccc(Cl)cc1NC(=O)c1noc2c1CCCC2 | 21 | -25 | -4 | 7.6* | -3 | 1
CCCCN1/C(=C/c2ccc3ccccc3[n+]2CC)Sc2ccccc21 | 36* | . | -2 | -5 | -151 | .
CCOC(=O)C1CSCCS(=O)(=O)N1Cc1ccccc1C (stereo not drawn) | . | . | . | . | . | 2
COc1ccc(C(O)CNc2ccc(C)cc2)cc1 (stereo not drawn) | 36* | -4 | -1 | 0 | 3 | 1
CCNc1nc(SCC(=O)OC)nc(N2CCOCC2)n1 | -2 | 1 | -1 | -1 | 0 | 0
C#CCNC(=O)C1=C[C@H](c2cn(C(C)=O)c3ccccc23)[C@@H](CCCO)[C@H](OCC)O1 | 0 | 0 | 0 | -1 | 7 | 0
COc1ccc(/C=N/Nc2ccccn2)cc1OC | 4 | . | -5 | -3 | 1 | 4.6*
Cc1ccc(CSc2nc3ccccc3cc2C=O)cc1 | 42* | -10 | -1 | -4 | 2 | -1
COC(=O)CN1C(=S)N(Cc2ccccc2)C(=O)C1CC(=O)Nc1ccc(Br)cc1 (stereo not drawn) | 39* | -6 | -1 | -6 | 2 | 1
CN(C)c1cccc2c(S(=O)(=O)NCC3CCN(C(=O)C(=O)c4cc5ccccc5o4)CC3)cccc12 | . | . | . | . | . | 0
C#CCN1CC(COc2ccccc2)Oc2cccc(Oc3ccc(SC)c(C)c3)c2S1(=O)=O (stereo not drawn) | . | . | . | . | . | 1
CC1Cc2ccccc2N1C(=O)CSc1ncccn1 (stereo not drawn) | 12 | -2 | -3 | -3 | -2 | 0
COc1ccc(/C=C2\NC(=O)C(C=NCc3ccccc3)=C2O)cc1 | -1 | 0 | -3 | 0 | 4 | 3
CC1C/C(=C\c2cccnc2)C(=O)/C(=C/c2cccnc2)C1 (stereo not drawn) | -5 | -8 | -10 | . | -5 | 5.2*
O=C(c1cccc(Cl)c1)N(Cc1cccs1)C1CCS(=O)(=O)C1 (stereo not drawn) | 36* | 1 | 1 | 0 | 2 | 1
Cc1cc(C)cc([C@H]2C[C@]34CN(Cc5ccccc5)S(=O)(=O)[C@H]3C[C@H]2O4)c1 | . | . | . | . | . | -2
